These results are taken from ChEMBL document CHEMBL1149773, “Synthesis, determination of the lipophilicity, anticancer and antimicrobial properties of some fused 1,2,4-triazole derivatives” (Eur J Med Chem, 2008).

The subject of assay [1] is Klebsiella pneumoniae. Kind of assay: Antimicrobial activity against Klebsiella pneumoniae at 480.6 uM by disc-diffusion method. It counts as functional. Particulars: read-out: IZ. In outline:
(§1)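 Kirby–Bauer disc diffusion: 5 mm paper discs soaked in compound solution in DMSO (100 or 200 µg/mL; reference drugs 200 µg/mL) and laid on inoculated Mueller-Hinton agar (bacteria) or Sabouraud agar (C. albicans, Aspergillus). DMSO discs were the control. Plates ran 24 h at 35 °C. Inhibition zone diameter was scored 0–10 mm R, 11–16 mm I, 17–25 mm S; triplicate.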
On the technique in general: In agar diffusion tests the substance spreads into inoculated agar from a disc or well.

The test system of assay [2] is Staphylococcus epidermidis. The assay is described as follows: Antimicrobial activity against Staphylococcus epidermidis at 480.6 uM by disc-diffusion method. Type of assay: functional. The conditions noted are these: read-out: IZ. The essentials: as §1
Assay [3] concerns Klebsiella aerogenes. The assay is described as follows: Antimicrobial activity against Enterobacter aerogenes at 480.6 uM by disc-diffusion method. It counts as functional. The conditions noted are these: read-out: IZ. In outline: as §1
Assay [4] deals with Candida albicans. The assay is described as follows: microbe, parasite or virus in culture. Particulars: ATCC 10231, read-out: IZ.
Assay [5] relates to Aspergillus sp. Kind of assay: Antimicrobial activity against Aspergillus sp. at 480.6 uM by disc-diffusion method. Type of assay: functional. Particulars: read-out: IZ. The essentials:
as §1

Assay [6] concerns Pseudomonas aeruginosa. The assay is described as follows: Antimicrobial activity against Pseudomonas aeruginosa ATCC 27853 at 480.6 uM by disc-diffusion method. It counts as functional. Particulars: read-out: IZ. The essentials: as §1
Assay [7] deals with Staphylococcus aureus. Kind of assay: Antimicrobial activity against Staphylococcus aureus ATCC 25923 at 480.6 uM by disc-diffusion method. Particulars: read-out: IZ. It counts as functional. The essentials:
as §1

Assay [8] deals with Proteus vulgaris. Kind of assay: Antimicrobial activity against Proteus vulgaris at 480.6 uM by disc-diffusion method. Particulars: read-out: IZ. Type of assay: functional. The essentials: as §1
Assay [9] has as its system Streptococcus pyogenes. The assay is described as follows: Antimicrobial activity against Streptococcus pyogenes at 480.6 uM by disc-diffusion method. It counts as functional. The conditions noted are these: read-out: IZ. The essentials:
as §1

For assay [10], the system named is Candida albicans. Kind of assay: Antimicrobial activity against Candida albicans ATCC 10231 after 24 hrs by microdilution assay. It counts as functional. The conditions noted are these: ATCC 10231, 24 h. A general note: In broth dilution the organism is exposed to a series of concentrations in liquid medium.
The subject of assay [11] is Escherichia coli. Kind of assay: Antimicrobial activity against Escherichia coli ATCC 25922 at 480.6 uM by disc-diffusion method. It counts as functional. Particulars: read-out: IZ. The essentials:
as §1

The test system of assay [12] is Streptococcus agalactiae. Kind of assay: Antimicrobial activity against Streptococcus agalactiae at 480.6 uM by disc-diffusion method. Particulars: read-out: IZ. Type of assay: functional. In outline: as §1
Assay [13] concerns Proteus vulgaris. The assay is described as follows: Antimicrobial activity against Proteus vulgaris at 572.4 uM by disc-diffusion method. It counts as functional. The conditions noted are these: read-out: IZ. The essentials: as §1
Assay [14] concerns Staphylococcus aureus. Kind of assay: Antimicrobial activity against Staphylococcus aureus ATCC 25923 at 572.4 uM by disc-diffusion method. Type of assay: functional. The conditions noted are these: read-out: IZ. The essentials: (§2)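 Kirby–Bauer disc diffusion on Mueller-Hinton medium. Sterile 5 mm paper discs are impregnated with agent dissolved in DMSO and placed on inoculated agar. DMSO discs serve as solvent control. Plates are incubated 24 h at 35 °C. Inhibition zone diameter is scored as 0–10 mm resistant, 11–16 mm intermediate, or 17–25 mm susceptible. Each assay is run three times.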

The test system of assay [15] is Aspergillus sp. Kind of assay: Antimicrobial activity against Aspergillus sp. at 572.4 uM by disc-diffusion method. Type of assay: functional. Particulars: read-out: IZ. In outline:
as §1

Assay [16] deals with Candida albicans. The assay is described as follows: Antimicrobial activity against Candida albicans ATCC 10231 at 572.4 uM by disc-diffusion method. Particulars: read-out: IZ. It counts as functional. In outline: as §1
Assay [17] deals with Streptococcus pyogenes. Kind of assay: Antimicrobial activity against Streptococcus pyogenes at 572.4 uM by disc-diffusion method. Type of assay: functional. Particulars: read-out: IZ. The essentials: as §2
The subject of assay [18] is Pseudomonas aeruginosa. The assay is described as follows: Antimicrobial activity against Pseudomonas aeruginosa ATCC 27853 after 24 hrs by microdilution assay. Type of assay: functional. The conditions noted are these: ATCC 27853, 24 h.
The subject of assay [19] is Staphylococcus aureus. The assay is described as follows: Antimicrobial activity against Staphylococcus aureus ATCC 25923 after 24 hrs by microdilution assay. Type of assay: functional. The conditions noted are these: ATCC 25923, 24 h.
Assay [20] deals with Klebsiella pneumoniae. The assay is described as follows: Antimicrobial activity against Klebsiella pneumoniae at 572.4 uM by disc-diffusion method. It counts as functional. The conditions noted are these: read-out: IZ. The essentials:
as §1

The subject of assay [21] is Klebsiella aerogenes. The assay is described as follows: Antimicrobial activity against Enterobacter aerogenes at 572.4 uM by disc-diffusion method. Particulars: read-out: IZ. Type of assay: functional. The essentials:
as §1

Assay [22] has as its system Pseudomonas aeruginosa. Kind of assay: Antimicrobial activity against Pseudomonas aeruginosa ATCC 27853 at 572.4 uM by disc-diffusion method. It counts as functional. The conditions noted are these: read-out: IZ. In outline: as §1
Assay [23] deals with Streptococcus agalactiae. Kind of assay: Antimicrobial activity against Streptococcus agalactiae at 572.4 uM by disc-diffusion method. Type of assay: functional. Particulars: read-out: IZ. The essentials: as §2
The test system of assay [24] is Staphylococcus epidermidis. The assay is described as follows: Antimicrobial activity against Staphylococcus epidermidis at 572.4 uM by disc-diffusion method. It counts as functional. The conditions noted are these: read-out: IZ. In outline: as §1
For assay [25], the system named is Escherichia coli. Kind of assay: microbe, parasite or virus in culture. Particulars: ATCC 25922, read-out: IZ.

Molecules are shown by their SMILES. ≈ marks a conversion by molar mass, not a printed value.

The MIC is the lowest concentration found to suppress growth. Higher therefore signals a need for much substance. Regarding `Clc1ccc(COC(Cn2ccnc2)c2ccc(Cl)cc2Cl)c(Cl)c1` (stereo not given) [MICONAZOLE], the zone of inhibition at 480.6 µM was found to be 0 mm in the assay with Klebsiella pneumoniae [1]; 0 mm in [2]; 0 mm in the assay on Klebsiella aerogenes [3]; 17 mm with Candida albicans [4]; 0 mm in the assay on Aspergillus sp. [5]; 0 mm in the assay on Pseudomonas aeruginosa [6]. Besides, the zone of inhibition at 480.6 µM in the assay with Staphylococcus aureus [7], in the assay on Proteus vulgaris [8], in the assay on Streptococcus pyogenes [9], in the assay on Escherichia coli [11] and in the assay with Streptococcus agalactiae [12] was 0 mm in each case. Also, in the assay with Candida albicans [10], the MIC amounted to 37.5 µM (≈ 15.6 µg/mL).
Regarding `CC1(C)S[C@@H]2[C@H](NC(=O)[C@H](N)c3ccccc3)C(=O)N2[C@H]1C(=O)O` [AMPICILLIN], the zone of inhibition at 572.4 µM in the assay on Proteus vulgaris [13] is 0 mm; in the assay on Staphylococcus aureus [14] it was 17 mm; in the assay with Aspergillus sp. [15], 0 mm; with Candida albicans [16], 0 mm; in the assay on Streptococcus pyogenes [17], 17 mm; with Klebsiella pneumoniae [20], 0 mm. Besides, the zone of inhibition at 572.4 µM in the assay with Klebsiella aerogenes [21] was found to be 0 mm; in the assay with Pseudomonas aeruginosa [22] it was 11 mm; with Streptococcus agalactiae [23] it was 17 mm; in [24], 11 mm; in the assay on Escherichia coli [25], 17 mm. The MIC was over 358 µM against Pseudomonas aeruginosa [18] and 35.8 µM (≈ 12.5 µg/mL) against Staphylococcus aureus [19].
